The record followed here is publication PMC11646436 (International Journal of Nanomedicine, 2024).

Data set [1] in a line: Tissue distribution in AsPC-1 tumor-bearing mice. It counts as in vivo, BALB/c nude mice. The conditions noted are these: i.v. 38 μmol/kg. Summed up: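 BALB/c nude mice carrying subcutaneous AsPC-1 tumours (5×10^6 cells, right flank; 300–500 mm3) received one i.v. bolus at an equimolar 38 μmol/kg (parent drug 10 mg/kg; liposomal prodrug 19 mg/kg). After cardiac perfusion, tumour, heart, liver, spleen, lung, kidney and pancreas were collected at 0.5, 4, 8, 12 and 24 h. Parent nucleoside and prodrug were measured by LC-MS/MS.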

For another data set, the system named is SU.86.86 cells. Kind of data set: MTT cytotoxicity assay. The format is cell-based. The conditions noted are these: Homo sapiens, SU.86.86, 48 h. Summed up:
(§1)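 Seeding was 2×10^4 per well for AsPC-1 and 1×10^4 for PANC-1, BxPC-3, Mia PaCa-2 and SU.86.86; cells adhered for 24 h at 37°C in 5% CO2. Test compound was given at 0.01, 0.1, 1, 10 and 100 μM for 48 h. MTT (5 mg/mL stock in PBS) was added for 4 h, dissolved in DMSO, and read at 490 nm. Viability was calculated against drug-free cells and cell-free blanks. Mean ± SD, n = 3.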
On the technique in general: Formazan colour is commonly taken as a measure of viable cells.

A further data set deals with Mia PaCa-2 cells. The data set can be described thus: MTT cytotoxicity assay. It counts as cell-based. To be noted: Homo sapiens.
The subject of a further data set is BxPC-3 cells. Kind of data set: MTT cytotoxicity assay. The format is cell-based. To be noted: Homo sapiens, BXPC-3, 48 h. Summed up: as §1
For data set [2], the system named is AsPC-1 cells. Kind of data set: Cellular accumulation by LC-MS/MS. It counts as cell-based, Human. To be noted: AsPC-1, 10 μM, 48 h; Gem (Gem group), Gem and tcGem (LipotcGem group). Summed up: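 AsPC-1 cells were seeded at 5×10^6 per 10 cm dish overnight and exposed to 10 μM test compound for 12, 24 or 48 h. Cells were washed, counted and sonicated at 4°C in methanol-water (1:1). Parent nucleoside and prodrug were quantified by LC-MS/MS on a C8 UPLC column. The gradient was water/acetonitrile with 0.1% formic acid at 0.2 mL/min.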

For data set [3], the system named is AsPC-1 cells. Kind of data set: MTT cytotoxicity assay. It counts as cell-based. The conditions noted are these: Homo sapiens, ASPC1, 48 h, AsPC-1, 48 h incubation, 2×10^4 cells per well. In outline:
as §1

Data set [4] has as its system AsPC-1 cells. Kind of data set: Cell cycle analysis by flow cytometry. The format is cell-based, Human. The conditions noted are these: AsPC-1, 10 μM, 24 h. In outline: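 AsPC-1 cells were seeded at 5×10^5 per well in 6-well plates and exposed to 10 μM test compound. They were then fixed overnight in cold 70% ethanol, stained with propidium iodide containing RNase A in the dark at room temperature, and analysed by flow cytometry for cell-cycle phase percentages. Mean ± SD, n = 3.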
A general note: Flow cytometry measures light scatter and fluorescence of single cells or particles in a stream.

The subject of the next data set is PANC-1 cells. The data set can be described thus: MTT cytotoxicity assay. The format is cell-based, Human.
Data set [5] deals with AsPC-1 subcutaneous xenograft. Kind of data set: Pharmacodynamics in AsPC-1 subcutaneous xenograft model. The format is in vivo, BALB/c nude mice. Summed up: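 Female BALB/c nude mice (18–20 g) received 5×10^6 AsPC-1 cells subcutaneously in the right flank. At ~100 mm3 they were sorted by volume and randomised into three groups. Dosing was i.v., Q3D × 6: 5% glucose vehicle, parent drug 10 mg/kg, or liposomal test compound 5 mg/kg. Tumour volume and body weight were followed throughout. Tumours were weighed on Day 30, one week after the last dose, and organs were taken for H&E. n = 5.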

Data set [6] deals with AsPC-1-luc orthotopic xenograft. Kind of data set: Pharmacodynamics in AsPC-1-luc orthotopic xenograft model. The format is in vivo, BALB/c nude mice. Summed up:
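AsPC-1-luc cells were grown in RPMI-1640 with 10% FBS and 0.5 μg/mL puromycin. Under anaesthesia, 3×10^6 cells in 25 μL were injected into the pancreas of BALB/c nude mice. On day 7, luciferase substrate was given i.p. and mice were IVIS-imaged within 5 min, then grouped by bioluminescence. Dosing was i.v., Q3D × 6: 5% glucose, parent drug 10 mg/kg, or liposomal test compound 5 mg/kg. Mice were imaged on Days 17 and 27, followed by ex vivo organ imaging.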

Data set [7] relates to AsPC-1 cells. Kind of data set: Transwell cell invasion assay. It counts as cell-based, Human. The conditions noted are these: AsPC-1, 1 μM, 48 h. Summed up:
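AsPC-1 cells (1×10^4) were placed in serum-free medium in the upper chamber of 8-μm-pore transwells, with complete medium below, and treated with 1 μM test compound for 48 h. Cells on the upper membrane surface were swabbed off. Cells on the lower surface were stained with 0.5% crystal violet and counted per field under bright-field microscopy. Mean ± SD, n = 3.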

SMILES strings stand for the structures.

By IC50 is commonly meant the point on the concentration scale where inhibition reaches its midpoint. In data set [1] (8 h, Gem (Gem group), Gem and tcGem (LipotcGem group)), `Nc1ccn([C@@H]2O[C@H](CO)[C@@H](O)C2(F)F)c(=O)n1` [Gem, Gemcitabine] had a concentration in tumors of 0.004 µmol/g. Moreover, in [1], the “Gem concentration in tumor tissues and plasma over time” value is on record as “undetectable beyond 8 h”. For the same molecule, the IC50 is greater than 100 µM in the data set on SU.86.86 cells; greater than 100 µM in the data set on Mia PaCa-2 cells (MIA PaCa-2, 48 h); 73.5 µM in the data set with Mia PaCa-2 cells (MIA PaCa-2, 72 h); 4.35 µM in the data set on BxPC-3 cells; greater than 100 µM in the data set with AsPC-1 cells [3]; greater than 100 µM in the data set with PANC-1 cells (Homo sapiens, PANC-1, 48 h). The same molecule came in with an intracellular accumulation with AsPC-1 cells [2] of 0.0015 nmol/10^6 cells. Besides, in the data set with AsPC-1 cells [4], the “Percentage of cells (%) S” value came out at 35%. For the same molecule, the cell viability result in the data set on PANC-1 cells (PANC-1, lower cell densities and extended exposure time) is “above 50%”. In addition, in [5] (Day 30, i.v. Q3D × 6, Gem 10 mg/kg, LipotcGem 5 mg/kg), the “tumor inhibition rate (TIR), tumor weight” value was 49%. In addition, the “tumor inhibition rate (TIR), tumor volume” value in [5] (i.v. Q3D × 6, Gem 10 mg/kg, LipotcGem 5 mg/kg) worked out at 50%. Besides, the body weight entry in data set [5] (subcutaneous model, throughout treatment) is “No significant weight loss”. Moreover, the “metastatic burden (bioluminescent signals, liver and intestine)” value in data set [6] (Day 27, ex vivo) is “moderate”. The “tumor inhibition rate (TIR)” value in [6] (orthotopic model, i.v. Q3D × 6, Gem 10 mg/kg, LipotcGem 5 mg/kg) was 50%. The molecule further had an invading cells with AsPC-1 cells [7] of 129 ± 27 cells per field.
